Laboratory results from ChEMBL document CHEMBL3608251, “Probing the 'bipolar' nature of the carbonic anhydrase active site: aromatic sulfonamides containing 1,3-oxazol-5-yl moiety as picomolar inhibitors of cytosolic CA I and CA II isoforms” (Eur J Med Chem, 2015).

Assays:
Carbonic anhydrase 1 = Carbonic anhydrase 1 (Homo sapiens, UniProt P00915); test: Inhibition of human recombinant carbonic anhydrase 1 preincubated for 15 mins by stopped flow CO2 hydration method
Procedure, shortened: (§1)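 Stopped-flow assay of CO2 hydration by in-house recombinant CA isoforms. Phenol red 0.2 mM read at 557 nm, in 20 mM Tris pH 8.3 with 20 mM Na2SO4 for constant ionic strength. CO2 1.7–17 mM; initial rates over 10–100 s, uncatalyzed rate subtracted. Inhibitor diluted in buffer down to 0.005 nM and preincubated with enzyme 15 min at room temperature. Ki by non-linear least squares with Cheng-Prusoff, mean of ≥3 determinations.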

Carbonic anhydrase 9 = Carbonic anhydrase 9 (Homo sapiens, UniProt Q16790); test: Inhibition of human recombinant carbonic anhydrase 9 preincubated for 15 mins by stopped flow CO2 hydration method; procedure, shortened: as §1
Homo sapiens [1] = organism: Homo sapiens; test: Selectivity ratio of Ki for human recombinant carbonic anhydrase 2 to Ki for human recombinant carbonic anhydrase 1
Carbonic anhydrase 12 = Carbonic anhydrase 12 (Homo sapiens, UniProt O43570); test: Inhibition of human recombinant carbonic anhydrase 12 preincubated for 15 mins by stopped flow CO2 hydration method; procedure, shortened: as §1
Carbonic anhydrase 2 = Carbonic anhydrase 2 (Homo sapiens, UniProt P00918); test: Inhibition of human recombinant carbonic anhydrase 2 preincubated for 15 mins by stopped flow CO2 hydration method
Homo sapiens [2] = organism: Homo sapiens; test: Selectivity ratio of Ki for human recombinant carbonic anhydrase 2 to Ki for human recombinant carbonic anhydrase 12
Homo sapiens [3] = organism: Homo sapiens; test: Selectivity ratio of Ki for human recombinant carbonic anhydrase 9 to Ki for human recombinant carbonic anhydrase 2
Homo sapiens [4] = organism: Homo sapiens; test: Selectivity ratio of Ki for human recombinant carbonic anhydrase 12 to Ki for human recombinant carbonic anhydrase 2
Homo sapiens [5] = organism: Homo sapiens; test: Selectivity ratio of Ki for human recombinant carbonic anhydrase 1 to Ki for human recombinant carbonic anhydrase 2

Chain of Carbonic anhydrase 1 (P00915 whole entry, canonical isoform): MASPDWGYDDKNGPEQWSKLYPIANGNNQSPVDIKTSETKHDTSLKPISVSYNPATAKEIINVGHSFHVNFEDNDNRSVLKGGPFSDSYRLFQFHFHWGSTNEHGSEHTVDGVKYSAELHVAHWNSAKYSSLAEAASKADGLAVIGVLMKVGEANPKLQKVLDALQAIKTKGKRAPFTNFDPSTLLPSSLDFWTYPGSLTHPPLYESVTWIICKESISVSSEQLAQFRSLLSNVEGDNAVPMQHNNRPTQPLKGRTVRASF
Chain of Carbonic anhydrase 12 (O43570 whole entry): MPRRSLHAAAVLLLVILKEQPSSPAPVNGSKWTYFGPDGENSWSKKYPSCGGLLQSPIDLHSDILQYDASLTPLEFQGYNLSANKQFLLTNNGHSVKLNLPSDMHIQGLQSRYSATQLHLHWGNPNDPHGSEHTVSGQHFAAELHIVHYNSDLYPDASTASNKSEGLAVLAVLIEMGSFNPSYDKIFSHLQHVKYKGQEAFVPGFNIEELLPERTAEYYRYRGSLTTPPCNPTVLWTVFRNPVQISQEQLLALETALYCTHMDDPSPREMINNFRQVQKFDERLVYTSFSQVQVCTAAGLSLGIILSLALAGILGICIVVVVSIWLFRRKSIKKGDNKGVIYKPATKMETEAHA

SMILES | Ki (Carbonic anhydrase 1) | Ki (Carbonic anhydrase 9) | Ratio Ki (Homo sapiens [1]) | Ki (Carbonic anhydrase 12) | Ki (Carbonic anhydrase 2) | Ratio Ki (Homo sapiens [2]) | Ratio Ki (Homo sapiens [3]) | Ratio Ki (Homo sapiens [4]) | Ratio Ki (Homo sapiens [5])
COc1ccc(-c2cnc(C)o2)cc1S(N)(=O)=O | > 10000 nM | 276 nM | > 100000 | 3540 nM | 4420 nM | > 100000 |  |  | 
Cc1ccc(-c2cnc(C3CC3)o2)cc1S(N)(=O)=O | 289 nM |  | > 100000 | 381 nM | 63.9 nM | > 100000 |  |  | 
NS(=O)(=O)c1cc(-c2cnc(C(=O)N3CCOCC3)o2)cs1 | 0.09 nM |  | 1000 | 9.2 nM | 0.03 nM |  |  |  | 
NS(=O)(=O)c1cc(-c2cnc(C3CC3)o2)cs1 | 22 nM |  | 1000 | 8.7 nM | 2.5 nM |  |  |  | 
NS(=O)(=O)c1ccc(-c2cnc(C(=O)N3CCOCC3)o2)s1 | 22.5 nM | 36.4 nM |  | 30.3 nM |  |  |  |  | 
NS(=O)(=O)c1cc(-c2cnc(C(=O)N3CCCC3)o2)cs1 | 79.9 nM | 15.2 nM | 1000 | 64.4 nM | 0.02 nM |  |  |  | 
COc1ccc(-c2cnc(C(=O)N3CCCC3)o2)cc1S(N)(=O)=O | > 10000 nM | 4.1 nM | > 100000 | 8570 nM | 0.01 nM | > 100000 |  |  | 
NS(=O)(=O)c1ccc(-c2cnc(C3CC3)o2)cc1 | 4.8 nM | 3.2 nM |  | 6.2 nM | 0.01 nM |  | 100 | 100 | 100
NS(=O)(=O)c1ccc(-c2cnc(C3CCC3)o2)s1 | 36.8 nM |  | 1000 | 5.1 nM | 0.01 nM |  |  |  | 
NS(=O)(=O)c1ccc(-c2cnc(C(=O)N3CCCC3)o2)s1 | 41.9 nM | 18.7 nM | 1000 | 6.7 nM | 0.01 nM |  |  |  | 
Cc1ncc(-c2ccc(C)c(S(N)(=O)=O)c2)o1 | 45.4 nM | 274 nM | > 100000 | 245 nM | 7.1 nM | > 100000 |  |  | 
NS(=O)(=O)c1ccc(-c2cnc(C3CCC3)o2)cc1 | 55.3 nM |  |  | 8.7 nM | 0.02 nM |  | 100 | 100 | 100
NS(=O)(=O)c1ccc(-c2cnc(C(=O)N3CCCC3)o2)cc1 | 0.01 nM | 1.7 nM |  | 42.3 nM | 0.009 nM |  |  |  | 
Cc1ncc(-c2ccc(S(N)(=O)=O)s2)o1 | 141 nM | 10.5 nM | 1000 | 9.4 nM | 6.3 nM |  |  |  | 
NS(=O)(=O)c1ccc(-c2cnc(C3CC3)o2)s1 | 130 nM | 122 nM | 1000 | 9.2 nM | 4.8 nM |  |  |  | 
Cc1ccc(-c2cnc(C(=O)N3CCCC3)o2)cc1S(N)(=O)=O | 8.5 nM | 42.5 nM | > 100000 | 2790 nM | 0.01 nM | > 100000 |  |  | 
NS(=O)(=O)c1ccc(-c2cnc(C(=O)N3CCOCC3)o2)cc1 | 0.01 nM | 1.6 nM |  | 6.9 nM | 0.008 nM |  |  |  | 
Cc1ccc(-c2cnc(C3CCC3)o2)cc1S(N)(=O)=O | 231 nM | 285 nM | > 100000 | 1390 nM | 283 nM | > 100000 |  |  | 
Cc1ncc(-c2csc(S(N)(=O)=O)c2)o1 | 0.05 nM | 26.3 nM | 1000 | 3.6 nM | 0.01 nM |  |  |  | 
COc1ccc(-c2cnc(C3CC3)o2)cc1S(N)(=O)=O | > 10000 nM | 438 nM | > 100000 | 7960 nM | 8860 nM | > 100000 |  |  | 
Cc1ncc(-c2ccc(S(N)(=O)=O)cc2)o1 | 96.3 nM | 23.1 nM |  | 8.5 nM |  |  |  |  | 
Cc1ccc(-c2cnc(C(=O)N3CCOCC3)o2)cc1S(N)(=O)=O | 58.6 nM | 3.7 nM | > 100000 | 557 nM | 0.28 nM | > 100000 |  |  | 
COc1ccc(-c2cnc(C3CCC3)o2)cc1S(N)(=O)=O | 6110 nM |  | > 100000 | 62.8 nM | 58.2 nM | > 100000 |  |  | 
NS(=O)(=O)c1cc(-c2cnc(C3CCC3)o2)cs1 | 9 nM | 25.9 nM | 1000 | 6.6 nM | 0.01 nM |  |  |  | 
COc1ccc(-c2cnc(C(=O)N3CCOCC3)o2)cc1S(N)(=O)=O | > 10000 nM | 4.5 nM | > 100000 | > 10000 nM | 0.05 nM | > 100000 |  |  | 
